The subject of one series is Candida albicans. Put plainly: Antifungal activity against Candida albicans assessed as reduction in fungal growth incubated for overnight by serial dilution assay. Type of series: functional. In outline: (§1)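 MIC50 determined against five fungi (C. albicans, M. hiemalis, R. glutinis, S. pombe, W. anomalus), with nystatin as positive control. Values given in µg/mL; "–" means no inhibition under test conditions.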

The test system of the next series is Mucor hiemalis. Description: Antifungal activity against Mucor hiemalis assessed as reduction in fungal growth incubated for overnight by serial dilution assay. The series is classed as functional. Summed up: as §1
A further series concerns Rhodotorula glutinis. Description: Antifungal activity against Rhodotorula glutinis assessed as reduction in fungal growth incubated for overnight by serial dilution assay. The series is classed as functional. Summed up: as §1
Series [1] concerns Schizosaccharomyces pombe. Put plainly: Antifungal activity against Schizosaccharomyces pombe assessed as reduction in fungal growth incubated for overnight by serial dilution assay. The series is classed as functional. Summed up: as §1
The subject of another series is Wickerhamomyces anomalus. Put plainly: Antifungal activity against Wickerhamomyces anomalus assessed as reduction in fungal growth incubated for overnight by serial dilution assay. The series is classed as functional. In outline:
as §1

For another series, the system named is Bacillus subtilis. Put plainly: Antibacterial activity against Bacillus subtilis assessed as reduction in microbial growth incubated for overnight by serial dilution assay. The series is classed as functional. Summed up: (§2)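 MIC50 determined against Gram-positive and Gram-negative bacteria. Positive controls: oxytetracycline for most bacteria, ciprobay for A. baumannii, gentamycin for Ps. aeruginosa. Values given in µg/mL; "–" means no inhibition under test conditions.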

Series [2] deals with Chromobacterium violaceum. Put plainly: Antibacterial activity against Chromobacterium violaceum assessed as reduction in microbial growth incubated for overnight by serial dilution assay. The series is classed as functional. Summed up: as §2
The subject of another series is Escherichia coli. Put plainly: Antibacterial activity against Escherichia coli assessed as reduction in microbial growth incubated for overnight by serial dilution assay. Type of series: functional. In outline:
as §2

A further series concerns Pseudomonas aeruginosa. Put plainly: Antibacterial activity against Pseudomonas aeruginosa assessed as reduction in microbial growth incubated for overnight by serial dilution assay. The series is classed as functional, organism-based. In outline: as §2
The test system of the next series is Staphylococcus aureus. Put plainly: Antibacterial activity against Staphylococcus aureus assessed as reduction in microbial growth incubated for overnight by serial dilution assay. The series is classed as functional. Summed up:
as §2

The nature of series [3]: (§3) Cytotoxicity against human KB-3-1 cells assessed as reduction in cell viability after 5 days by MTT assay. The series is classed as toxicity, cell-based. Conditions: human, KB-3-1 cells. In outline:
(§4)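 Cytotoxicity read by MTT method against mammalian cell lines (human endocervical adenocarcinoma KB 3.1, mouse fibroblast L929), with epothilone B as positive control. IC50 reported in µM.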
(Formazan colour is commonly taken as a measure of viable cells.)

Series [4] can be described thus: Cytotoxicity against mouse L929 cells assessed as reduction in cell viability after 5 days by MTT assay. The series is classed as toxicity, cell-based. In outline:
as §4

The subject of the next series is Acinetobacter baumannii. Description: Antibacterial activity against Acinetobacter baumannii assessed as reduction in microbial growth incubated for overnight by serial dilution assay.
For another series, the system named is KB 3-1. Described as §3. Type of series: toxicity, cell-based. Conditions: kb 3-1. Summed up: as §4

≈ marks a conversion by molar mass, not a printed value. Calls of active or inactive are those of the source.

Consider `CN1C(=O)C23SSC4c5ccccc5O[C@]41C(=O)N2O[C@]1(C[C@H](O)[C@H](O)CC1=O)[C@H]3O` (stereo partly specified), for which the result (with Candida albicans; in series [2]; in the series with Escherichia coli; with Pseudomonas aeruginosa) was inactive. Also, the MIC (commonly the smallest concentration in the dilution series that meets the test's criterion for growth inhibition) came to 33.3 µg/mL (≈ 71.4 µM) in the series with Mucor hiemalis; 66.6 µg/mL (≈ 143 µM) in the series with Rhodotorula glutinis; 66.6 µg/mL (≈ 143 µM) in series [1]; 66.6 µg/mL (≈ 143 µM) in the series with Wickerhamomyces anomalus (Hansenula anomala); 33.3 µg/mL in the series with Bacillus subtilis; 33.3 µg/mL with Staphylococcus aureus. The IC50 (as a rule, the midpoint of a concentration-inhibition curve) at 5 days amounted to 54 µM in series [3] and 58 µM in series [4].
As to GENTAMICIN, in the series on Pseudomonas aeruginosa, the MIC came out at 0.42 µg/mL.
In the case of `CN1C(=O)C23SSC4c5ccccc5O[C@]41C(=O)N2O[C@]1(C[C@H](O)C=CC1=O)[C@H]3O` (stereo partly specified), the MIC in the series on Candida albicans turned out to be 66.6 µg/mL (≈ 149 µM); in the series on Mucor hiemalis it was 8 µg/mL (≈ 17.8 µM); in the series on Rhodotorula glutinis it was 33.3 µg/mL (≈ 74.3 µM); in series [1], 66.6 µg/mL (≈ 149 µM); with Wickerhamomyces anomalus (Hansenula anomala), 33.3 µg/mL (≈ 74.3 µM); with Bacillus subtilis it was 16.6 µg/mL. In addition, the MIC was found to be 16.6 µg/mL in [2] and 8.3 µg/mL in the series on Staphylococcus aureus. The outcome in the series with Escherichia coli and in the series on Pseudomonas aeruginosa was inactive. Further, the IC50 at 5 days in series [3] is 49 µM; in series [4], 42 µM.
On to `CSC1c2ccccc2O[C@]12C(=O)N1O[C@]3(CCC=CC3=O)[C@@H](O)C1(SC)C(=O)N2C` (stereo partly specified), for which the result (with Candida albicans; with Mucor hiemalis; in the series with Rhodotorula glutinis; in series [1]; with Wickerhamomyces anomalus; in series [2]) was inactive. Besides, the result in the series on Escherichia coli and in the series with Pseudomonas aeruginosa was inactive. Further, the MIC in the series with Bacillus subtilis and in the series on Staphylococcus aureus was 66.6 µg/mL each time. The IC50 at 5 days was 15 µM in series [3] and 5 µM in series [4].
Take NYSTATIN: the MIC came to 16.6 µg/mL in the series with Candida albicans; 8.3 µg/mL in the series with Mucor hiemalis; 2.1 µg/mL in the series on Rhodotorula glutinis; 4.2 µg/mL in series [1]; 8.3 µg/mL in the series with Wickerhamomyces anomalus.
As for `O=C(O)c1cn(C2CC2)c2cc(N3CCNCC3)c(F)cc2c1=O` [CIPROFLOXACIN], the MIC in the series on Acinetobacter baumannii is 0.53 µg/mL.
Regarding `CN(C)[C@@H]1C(O)=C(C(N)=O)C(=O)[C@@]2(O)C(O)=C3C(=O)c4c(O)cccc4[C@@](C)(O)[C@H]3[C@H](O)[C@@H]12` [OXYTETRACYCLINE], the MIC with Bacillus subtilis was 16.6 µg/mL; in series [2] it was 0.83 µg/mL; in the series with Escherichia coli, 3.3 µg/mL; with Staphylococcus aureus, 0.83 µg/mL.
For `C/C(=C\c1csc(C)n1)[C@@H]1C[C@@H]2O[C@@H]2CCC[C@H](C)[C@H](O)[C@@H](C)C(=O)C(C)(C)[C@H](O)CC(=O)O1`, the results for the IC50 at 5 days in series [3] and in series [4] were 4e-05 µM and 0.00052 µM, respectively.
On to `CN1C(=O)C23SSSC4c5ccccc5O[C@]41C(=O)N2O[C@]1(C[C@H](O)[C@H](O)CC1=O)[C@H]3O` (stereo partly specified), for which the MIC came to 66.6 µg/mL (≈ 134 µM) in the series on Candida albicans; 66.6 µg/mL (≈ 134 µM) with Mucor hiemalis; 66.6 µg/mL (≈ 134 µM) in the series with Rhodotorula glutinis; 66.6 µg/mL (≈ 134 µM) in [1]; 33.3 µg/mL (≈ 66.8 µM) in the series with Wickerhamomyces anomalus (Hansenula anomala); 66.6 µg/mL in the series with Bacillus subtilis. The result (in series [2]; with Escherichia coli; in the series on Pseudomonas aeruginosa; in the series on Staphylococcus aureus) was inactive. Also, the IC50 result in the series with KB 3-1 is on record as “Non-Toxic”. Besides, the IC50 at 5 days in [4] stood at 50 µM.
